Experimental findings from ChEMBL document CHEMBL1932971, “Synthesis of uriedo and thiouriedo derivatives of peptide conjugated heterocycles - A new class of promising antimicrobials” (2012) are described below.

Common to all, as to assay type: functional
The test system of test [1] is Aspergillus flavus. The experiment in a line: Antifungal activity against Aspergillus flavus at 30 ug/ml after 72 hrs by agar well diffusion method. Conditions: read-out: DIZ. The procedure, abridged:
(§1)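 Fungal well diffusion. Inocula were subcultured in nutrient broth for one day, then spread on solidified medium. Compounds were made as a 1 mg/mL DMSO stock and diluted to 30 µg/mL final. Each 6 mm well got 0.1 mL. Controls were bavistin (reference) and DMSO (negative). Plates stood for 3 days at room temperature. Inhibition zone was measured in mm as the mean of three determinations.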
In general terms: A growth-free zone around the sample is the usual read-out of agar diffusion tests.

A further test concerns Escherichia coli. The test is described as follows: Antibacterial activity against Escherichia coli at 30 ug/ml after 24 hrs by agar well diffusion method. Particulars: read-out: DIZ. The procedure, abridged: (§2)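 Agar well diffusion. Inocula were grown in nutrient broth at 37 °C for 24 h, then subcultured in nutrient broth at room temperature. Compounds were made as a 1 mg/mL DMSO stock and diluted to 30 µg/mL final. Nutrient agar plates were spread-inoculated and 6 mm wells each got 0.1 mL. Controls were amoxicillin (reference) and DMSO (negative). Incubation was 24 h at 37 °C. Inhibition zone was measured in mm as the mean of three determinations.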

Test [2] has as its system Aspergillus niger. The test is described as follows: Antifungal activity against Aspergillus niger after 72 hrs by microdilution method.
Test [3] relates to Fusarium oxysporum. The experiment in a line: Antifungal activity against Fusarium oxysporum after 72 hrs by microdilution method.
Test [4] relates to Fusarium oxysporum. The test is described as follows: Ratio of bavistin MIC to compound MIC for Fusarium oxysporum after 72 hrs by microdilution method.
Test [5] deals with Aspergillus niger. The experiment in a line: Ratio of bavistin MIC to compound MIC for Aspergillus niger after 72 hrs by microdilution method.
Test [6] relates to Aspergillus niger. The test is described as follows: Antifungal activity against Aspergillus niger at 30 ug/ml after 72 hrs by agar well diffusion method. Conditions: read-out: DIZ. The essentials: as §1
In test [7] the test system is Aspergillus flavus. The experiment in a line: Antifungal activity against Aspergillus flavus after 72 hrs by microdilution method. On the technique in general: Broth dilution looks for growth in wells or tubes with falling amounts of substance.
Test [8] relates to Aspergillus flavus. The test is described as follows: Ratio of bavistin MIC to compound MIC for Aspergillus flavus after 72 hrs by microdilution method.
The subject of the next test is Staphylococcus aureus. The test is described as follows: Antibacterial activity against coagulase-positive Staphylococcus aureus at 30 ug/ml after 24 hrs by agar well diffusion method. Conditions: read-out: DIZ. The essentials:
as §2

The subject of test [9] is Fusarium oxysporum. The test is described as follows: Antifungal activity against Fusarium oxysporum at 30 ug/ml after 72 hrs by agar well diffusion method. Conditions: read-out: DIZ. The procedure, abridged:
as §1

A further test deals with Xanthomonas oryzae. The test is described as follows: Antibacterial activity against Xanthomonas oryzae at 30 ug/ml after 24 hrs by agar well diffusion method. Conditions: read-out: DIZ.
In a further test the test system is Klebsiella pneumoniae. The experiment in a line: Antibacterial activity against Klebsiella pneumoniae at 30 ug/ml after 24 hrs by agar well diffusion method. Conditions: read-out: DIZ. The essentials: as §2

In brackets after ≈: the same amount, converted by molar mass. Numbered stars: 1 amine (or outer) side, 2 acyl side, 3 side chain; on linkers, the order of the positions; unused ones are H or OH. Peptide text beside a SMILES is read from it. * marks the point of attachment. X1 = Fc1ccc2c(C3CCN(*)CC3)noc2c1; NH(2-F-phenyl) = Fc1ccccc1N*; CO = O=C([*:1])[*:2]; OcHex = C1CCC(O*)CC1

For `CC(C)[C@H](NC(=O)CNC(=O)[C@@H]1CCCN1C(=O)[C@H](Cc1ccccc1)NC(=O)CNC(=O)[C@H](CCC(=O)OC1CCCCC1)NC(=O)CNC(=O)Nc1ccccc1F)C(=O)NCC(=O)N[C@H](C(=O)N1CCC[C@H]1C(=O)NCC(=O)N[C@H](C(=O)NCC(=O)N[C@H](C(=O)N1CCC[C@H]1C(=O)NCC(=O)N[C@H](C(=O)NCC(=O)N[C@H](C(=O)N1CCC[C@H]1C(=O)NCC(=O)N[C@@H](Cc1ccccc1)C(=O)NCC(=O)N[C@@H](Cc1ccccc1)C(=O)N1CCC[C@H]1C(=O)NCC(=O)N[C@@H](Cc1ccccc1)C(=O)NCC(=O)N[C@@H](Cc1ccccc1)C(=O)N1CCC[C@H]1C(=O)N1CCC(c2noc3cc(F)ccc23)CC1)C(C)C)C(C)C)C(C)C)C(C)C)C(C)C` ({NH(2-F-phenyl)-CO}-GE(OcHex)GFPGVGVPGVGVPGVGVPGFGFPGFGFP-X1), the zone of inhibition at 30 µg/mL with Aspergillus flavus [1] was 43 mm; in the test on Escherichia coli, 24 mm; in the test on Aspergillus niger [6] it was 46 mm; in the test with Staphylococcus aureus, 22 mm; with Fusarium oxysporum [9], 44 mm; with Xanthomonas oryzae it was 21 mm. The zone of inhibition at 30 µg/mL in the test with Klebsiella pneumoniae amounted to 22 mm. Also, the results for the MIC in the test with Aspergillus niger [2], with Fusarium oxysporum [3] and with Aspergillus flavus [7] were 1.25 µg/mL (≈ 0.395 µM), 1.5 µg/mL (≈ 0.474 µM) and 1.25 µg/mL (≈ 0.395 µM), respectively. In addition, the Ratio in the test with Fusarium oxysporum [4], with Aspergillus niger [5] and in the test with Aspergillus flavus [8] was 10 throughout.
